Reference: PubChem BioAssay
A number with no mark means an inactive call. Calls of active or inactive are those of the source.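 How the source made its calls, unless noted: active means viability at or below 30% in both replicate assays; inconclusive means viability at or below 30% in just one of the two assays; inactive means the rest.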

experiment: HUVEC growth inhibition – cell-based, human, primary screen (AID 575); conditions: HUVEC proliferation, CellTiter-Glo luminescence, 72 h; at 10 µM; stronger effect = lower value;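 further: 100% = median of untreated cell wells with 0.1% DMSO on each plate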
Procedure, shortened: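 Assay system: Primary human umbilical vein endothelial cells | Quantity: 1250 cells per well | Medium: Supplemented EBM, 2% fetal bovine serum | Detection: CellTiter-Glo luminescence measuring cellular ATP | Read-out: % viability vs DMSO wells | Plate: Collagen-coated 384-well format | Times: 72 h exposure, 37 °C, 5% CO2, 30 min RT equilibration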

Compound	viability [%]
Cc1ccc(NC(=O)c2cc(-c3ccc(C)o3)nc3ccccc23)nc1	73
CCc1cccc(NC(=O)Cn2cc3c(n2)CCCC3)c1	89.8
CCN(CC)C(=O)C1CCCN(c2ncnc3c2cnn3-c2ccc(Cl)cc2)C1 (stereo not given)	49.2
Cc1cccc(NC(=O)CS(=O)(=O)c2cn(C)c3ccccc23)c1	105
O=C(CN1C(=O)c2ccccc2S1(=O)=O)NCc1ccccc1Cl	99
Cn1cnc2cc(NC(=O)c3ccc(Cl)cc3)ccc21	88.1
COC(=O)c1cn(NC(=O)C2CCCO2)c(=O)c2ccccc12 (stereo not given)	93.7
O=C(c1ccc(Cl)s1)N1CCN(c2nc3ccccc3s2)CC1	69.4
O=C(Nc1ccc(N2C(=O)C3C4C=CC(C4)C3C2=O)cc1)Nc1nncs1 (stereo not given)	96.2
CNC(=O)c1ccccc1NC(=O)c1c(O)c2c([nH]c1=O)CCCC2	98.9
COc1ccccc1CNC(=O)CCn1c(=O)[nH]c2ccsc2c1=O	114
Cc1ccc(-c2nc3cc(NC(=O)C(C)C)ccc3o2)cc1	73.5
COc1ccccc1N1CCN(C(=O)c2cc(C3CC3)on2)CC1	80.8
CCCCN(C(=O)c1ccc(Cl)cc1)C1CC2CCC(C1)N2C (stereo not given)	78.2
COc1ccc(OC)c2[nH]c(=O)c(CCNC(=O)C(C)C)cc12	83.2
COc1ccccc1S(=O)(=O)Cc1ccc(C(=O)N2CCN(c3ccccn3)CC2)o1	87.8
CCC(=O)c1cc(F)c(N2CCN(C(=O)c3ccco3)CC2)cc1C	91.2
CC(C)Cc1nnc(NS(=O)(=O)c2ccc(Cl)cc2)s1	90.1
COc1ccc(N2C(=O)CCC(C(=O)N3CCCCC3)C2c2ccc(OC)c(OC)c2)cc1 (stereo not given)	92.3
Cc1c(C#N)c2ccccc2n1CC(=O)N1CCc2ccccc2C1	93.5

Compound	viability [%]
COCCCNC(=O)c1ccc(CS(=O)(=O)c2ccc(OC)cc2)o1	95.4
CCCCSc1nc2c(cnn2-c2ccc(F)cc2)c(=O)[nH]1	96.2
COc1ccc2[nH]c(C)c(CCN3C(=O)OC(C)(C)C3(C)O)c2c1 (stereo not given)	102
CCCCOCCCNC(=O)COc1ccccc1	102
c1ccc(-c2cn3cccnc3n2)cc1	106
CCCCn1c(SCC(=O)OCC)nc2c1c(=O)[nH]c(=O)n2C	96.8
O=C(CCn1c(=O)oc2ccccc21)NCc1ccco1	89.9
CN(C)C(=O)N1CCN(C(=O)c2ccco2)CC1	94.6
CC(=O)C1=C(C)Nc2ncnn2C1c1cccc(OCc2ccccc2)c1 (stereo not given)	115
CC1Cc2nc(SCC(=O)N3CCCc4ccccc43)n(C)c(=O)c2S1 (stereo not given)	84.8
CCOC(=O)N1CCN(C(=O)c2ccc3nc4ccsc4c(=O)n3c2)CC1	87.2
CC(C)(C)SCCNC(=O)CN1C(=O)c2ccccc2S1(=O)=O	101
COc1cccc(-c2nnc(NC(C)=O)o2)c1	103
CCCCc1cc(=O)oc2cc(OCC(=O)N(CC)CC)c(Cl)cc12	77.9
CCOC(=O)CCc1c(C)nc2cc(-c3ccc(F)cc3)[nH]n2c1=O	97.6
CN(Cc1ccccc1)S(=O)(=O)c1ccc(S(=O)(=O)N2CCN(CCC#N)CC2)cc1	92.4
Cc1ccc(-n2c3c(cc(C(=O)NCCCN4CCOCC4)c2=O)C(=O)CC(C)(C)C3)cc1	87
COc1cc2c(cc1OC)C(c1ccc(C)o1)CC(=O)N2 (stereo not given)	86.2
O=C(Nc1ccc2c(c1)OCO2)c1ccc(CN2CCOCC2)cc1	98.7
CC1Cn2c(nnc2-c2ccc(F)cc2)S1 (stereo not given)	107

experiment: H69AR cell proliferation blockers – human, duplicate replicates, primary screen (AID 580;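 active means viability at or under a set limit in both replicates, limit being median viability minus 3 SD, cut at about 48% in these data, passing the limit was not always enough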;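 further: 100% = mean luminescence of untreated wells and 0% = no signal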); conditions: H69AR lung tumor cells viability, ATP luminescence, 72 h; at 10 µM; stronger effect = lower value

Compound	viability
Cc1ccc(NC(=O)c2cc(-c3ccc(C)o3)nc3ccccc23)nc1	4.86% (active)
CCc1cccc(NC(=O)Cn2cc3c(n2)CCCC3)c1	94.8%
CCN(CC)C(=O)C1CCCN(c2ncnc3c2cnn3-c2ccc(Cl)cc2)C1 (stereo not given)	86.1%
Cc1cccc(NC(=O)CS(=O)(=O)c2cn(C)c3ccccc23)c1	90.6%
O=C(CN1C(=O)c2ccccc2S1(=O)=O)NCc1ccccc1Cl	89.3%
Cn1cnc2cc(NC(=O)c3ccc(Cl)cc3)ccc21	93%
COC(=O)c1cn(NC(=O)C2CCCO2)c(=O)c2ccccc12 (stereo not given)	96.6%
O=C(c1ccc(Cl)s1)N1CCN(c2nc3ccccc3s2)CC1	85.9%
O=C(Nc1ccc(N2C(=O)C3C4C=CC(C4)C3C2=O)cc1)Nc1nncs1 (stereo not given)	87.8%
CNC(=O)c1ccccc1NC(=O)c1c(O)c2c([nH]c1=O)CCCC2	109%
COc1ccccc1CNC(=O)CCn1c(=O)[nH]c2ccsc2c1=O	93.9%
Cc1ccc(-c2nc3cc(NC(=O)C(C)C)ccc3o2)cc1	82.4%
COc1ccccc1N1CCN(C(=O)c2cc(C3CC3)on2)CC1	86.5%
CCCCN(C(=O)c1ccc(Cl)cc1)C1CC2CCC(C1)N2C (stereo not given)	85.1%
COc1ccc(OC)c2[nH]c(=O)c(CCNC(=O)C(C)C)cc12	88.6%
COc1ccccc1S(=O)(=O)Cc1ccc(C(=O)N2CCN(c3ccccn3)CC2)o1	88.9%
CCC(=O)c1cc(F)c(N2CCN(C(=O)c3ccco3)CC2)cc1C	87.9%
CC(C)Cc1nnc(NS(=O)(=O)c2ccc(Cl)cc2)s1	90%
COc1ccc(N2C(=O)CCC(C(=O)N3CCCCC3)C2c2ccc(OC)c(OC)c2)cc1 (stereo not given)	95.4%
Cc1c(C#N)c2ccccc2n1CC(=O)N1CCc2ccccc2C1	94.9%

Compound	viability
COCCCNC(=O)c1ccc(CS(=O)(=O)c2ccc(OC)cc2)o1	91.6%
CCCCSc1nc2c(cnn2-c2ccc(F)cc2)c(=O)[nH]1	74%
COc1ccc2[nH]c(C)c(CCN3C(=O)OC(C)(C)C3(C)O)c2c1 (stereo not given)	81.5%
CCCCOCCCNC(=O)COc1ccccc1	94.1%
c1ccc(-c2cn3cccnc3n2)cc1	101%
CCCCn1c(SCC(=O)OCC)nc2c1c(=O)[nH]c(=O)n2C	97.3%
O=C(CCn1c(=O)oc2ccccc21)NCc1ccco1	91%
CN(C)C(=O)N1CCN(C(=O)c2ccco2)CC1	101%
CC(=O)C1=C(C)Nc2ncnn2C1c1cccc(OCc2ccccc2)c1 (stereo not given)	88.6%
CC1Cc2nc(SCC(=O)N3CCCc4ccccc43)n(C)c(=O)c2S1 (stereo not given)	72%
CCOC(=O)N1CCN(C(=O)c2ccc3nc4ccsc4c(=O)n3c2)CC1	89.4%
CC(C)(C)SCCNC(=O)CN1C(=O)c2ccccc2S1(=O)=O	106%
COc1cccc(-c2nnc(NC(C)=O)o2)c1	98.8%
CCCCc1cc(=O)oc2cc(OCC(=O)N(CC)CC)c(Cl)cc12	79%
CCOC(=O)CCc1c(C)nc2cc(-c3ccc(F)cc3)[nH]n2c1=O	101%
CN(Cc1ccccc1)S(=O)(=O)c1ccc(S(=O)(=O)N2CCN(CCC#N)CC2)cc1	77.2%
Cc1ccc(-n2c3c(cc(C(=O)NCCCN4CCOCC4)c2=O)C(=O)CC(C)(C)C3)cc1	85%
COc1cc2c(cc1OC)C(c1ccc(C)o1)CC(=O)N2 (stereo not given)	89.4%
O=C(Nc1ccc2c(c1)OCO2)c1ccc(CN2CCOCC2)cc1	97.3%
CC1Cn2c(nnc2-c2ccc(F)cc2)S1 (stereo not given)	93.7%
